# In ChEMBL document CHEMBL5058577, “EUbOPEN Chemogenomics Library 2 (Multiplex)” (2022):
# Tested on: Fibroblast
# Test: Multiplex assay against human fibroblast
# Type: toxicity, cell-based
# In short: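 Phenotypes for tubulin, mitochondrial mass and membrane permeability are expressed as per cents of healthy-nucleus cells. Cells were stained live at seeding with Hoechst33342, BioTracker Green Microtubule Cytoskeleton Dye, MitoTracker Red and Annexin V Alexa Fluor 680, then imaged after compound addition on a CQ1 microscope at 37°C and 5% CO2. Machine-learning gating in CellPathfinder separated Hoechst high-intensity objects from normal cells, divided normal cells by nuclear state (healthy, pyknosed, fragmented) and divided pyknosed cells into mitotic or apoptotic.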
# [1] = 12 h, 1 µM, compound concentration 1 uM, replicate 1
# [2] = 12 h, 1 µM, compound concentration 1 uM, replicate 2
# [3] = 12 h, 10 µM, compound concentration 10 uM, replicate 1
# [4] = 12 h, 10 µM, compound concentration 10 uM, replicate 2
# [5] = 24 h, 1 µM, compound concentration 1 uM, replicate 1
# [6] = 24 h, 1 µM, compound concentration 1 uM, replicate 2
# [7] = 24 h, 10 µM, compound concentration 10 uM, replicate 1
# [8] = 24 h, 10 µM, compound concentration 10 uM, replicate 2
# [9] = 48 h, 1 µM, compound concentration 1 uM, replicate 1
# [10] = 48 h, 1 µM, compound concentration 1 uM, replicate 2
# [11] = 48 h, 10 µM, compound concentration 10 uM, replicate 1
# [12] = 48 h, 10 µM, compound concentration 10 uM, replicate 2
smiles,measurement,setting,value
O=S(=O)(c1ccccc1)c1cnc2c(N3CCNCC3)cccc2c1 [INTEPIRDINE],Population Apoptotic (%),[1],50%
same,Population Fragmented Nuclei (%),[1],23%
same,Population Healthy Nuclei (%),[1],67%
same,Population Hoechst High Intensity Objects (%),[1],3%
same,Population Membrane Permeable-Phenotype (%),[1],0%
same,Population Mitochondria Different-Phenotype (%),[1],2%
same,Population Mitotic Cells (%),[1],50%
same,Population Normal (%),[1],96%
same,Population Pyknosed Nuclei (%),[1],9%
same,Population Tubulin-Different-Phenotype (%),[1],26%
same,Total Cell Count,[1],212
same,Population Apoptotic (%),[2],34%
same,Population Fragmented Nuclei (%),[2],28%
same,Population Healthy Nuclei (%),[2],47%
same,Population Hoechst High Intensity Objects (%),[2],4%
same,Population Membrane Permeable-Phenotype (%),[2],7%
same,Population Mitochondria Different-Phenotype (%),[2],7%
same,Population Mitotic Cells (%),[2],65%
same,Population Normal (%),[2],95%
same,Population Pyknosed Nuclei (%),[2],24%
same,Population Tubulin-Different-Phenotype (%),[2],61%
same,Total Cell Count,[2],148
same,Population Apoptotic (%),[3],75%
same,Population Fragmented Nuclei (%),[3],22%
same,Population Healthy Nuclei (%),[3],62%
same,Population Hoechst High Intensity Objects (%),[3],1%
same,Population Membrane Permeable-Phenotype (%),[3],1%
same,Population Mitochondria Different-Phenotype (%),[3],8%
same,Population Mitotic Cells (%),[3],25%
same,Population Normal (%),[3],98%
same,Population Pyknosed Nuclei (%),[3],14%
same,Population Tubulin-Different-Phenotype (%),[3],44%
same,Total Cell Count,[3],138
same,Population Apoptotic (%),[4],61%
same,Population Fragmented Nuclei (%),[4],43%
same,Population Healthy Nuclei (%),[4],40%
same,Population Hoechst High Intensity Objects (%),[4],6%
same,Population Membrane Permeable-Phenotype (%),[4],5%
same,Population Mitochondria Different-Phenotype (%),[4],13%
same,Population Mitotic Cells (%),[4],38%
same,Population Normal (%),[4],93%
same,Population Pyknosed Nuclei (%),[4],16%
same,Population Tubulin-Different-Phenotype (%),[4],68%
same,Total Cell Count,[4],136
same,Population Apoptotic (%),[5],54%
same,Population Fragmented Nuclei (%),[5],16%
same,Population Healthy Nuclei (%),[5],72%
same,Population Hoechst High Intensity Objects (%),[5],5%
same,Population Membrane Permeable-Phenotype (%),[5],2%
same,Population Mitochondria Different-Phenotype (%),[5],4%
same,Population Mitotic Cells (%),[5],45%
same,Population Normal (%),[5],94%
same,Population Pyknosed Nuclei (%),[5],10%
same,Population Tubulin-Different-Phenotype (%),[5],28%
same,Total Cell Count,[5],212
same,Population Apoptotic (%),[6],41%
same,Population Fragmented Nuclei (%),[6],32%
same,Population Healthy Nuclei (%),[6],44%
same,Population Hoechst High Intensity Objects (%),[6],0%
same,Population Membrane Permeable-Phenotype (%),[6],1%
same,Population Mitotic Cells (%),[6],58%
same,Population Normal (%),[6],99%
same,Population Pyknosed Nuclei (%),[6],24%
same,Population Tubulin-Different-Phenotype (%),[6],59%
same,Total Cell Count,[6],151
same,Population Apoptotic (%),[7],40%
same,Population Fragmented Nuclei (%),[7],28%
same,Population Healthy Nuclei (%),[7],65%
same,Population Hoechst High Intensity Objects (%),[7],1%
same,Population Membrane Permeable-Phenotype (%),[7],0%
same,Population Mitochondria Different-Phenotype (%),[7],7%
same,Population Mitotic Cells (%),[7],60%
same,Population Normal (%),[7],98%
same,Population Pyknosed Nuclei (%),[7],6%
same,Population Tubulin-Different-Phenotype (%),[7],50%
same,Total Cell Count,[7],152
same,Population Apoptotic (%),[8],91%
same,Population Fragmented Nuclei (%),[8],39%
same,Population Healthy Nuclei (%),[8],50%
same,Population Hoechst High Intensity Objects (%),[8],4%
same,Population Membrane Permeable-Phenotype (%),[8],3%
same,Population Mitochondria Different-Phenotype (%),[8],15%
same,Population Mitotic Cells (%),[8],8%
same,Population Normal (%),[8],95%
same,Population Pyknosed Nuclei (%),[8],10%
same,Population Tubulin-Different-Phenotype (%),[8],67%
same,Total Cell Count,[8],123
same,Population Apoptotic (%),[9],66%
same,Population Fragmented Nuclei (%),[9],22%
same,Population Healthy Nuclei (%),[9],69%
same,Population Hoechst High Intensity Objects (%),[9],5%
same,Population Membrane Permeable-Phenotype (%),[9],0%
same,Population Mitochondria Different-Phenotype (%),[9],2%
same,Population Mitotic Cells (%),[9],33%
same,Population Normal (%),[9],94%
same,Population Pyknosed Nuclei (%),[9],7%
same,Population Tubulin-Different-Phenotype (%),[9],34%
same,Total Cell Count,[9],213
same,Population Apoptotic (%),[10],52%
same,Population Fragmented Nuclei (%),[10],39%
same,Population Healthy Nuclei (%),[10],45%
same,Population Hoechst High Intensity Objects (%),[10],3%
same,Population Membrane Permeable-Phenotype (%),[10],1%
same,Population Mitotic Cells (%),[10],48%
same,Population Normal (%),[10],96%
same,Population Pyknosed Nuclei (%),[10],15%
same,Population Tubulin-Different-Phenotype (%),[10],54%
same,Total Cell Count,[10],170
same,Population Apoptotic (%),[11],63%
same,Population Fragmented Nuclei (%),[11],23%
same,Population Healthy Nuclei (%),[11],67%
same,Population Hoechst High Intensity Objects (%),[11],3%
same,Population Membrane Permeable-Phenotype (%),[11],1%
same,Population Mitochondria Different-Phenotype (%),[11],15%
same,Population Mitotic Cells (%),[11],36%
same,Population Normal (%),[11],96%
same,Population Pyknosed Nuclei (%),[11],8%
same,Population Tubulin-Different-Phenotype (%),[11],47%
same,Total Cell Count,[11],139
same,Population Apoptotic (%),[12],40%
same,Population Fragmented Nuclei (%),[12],48%
same,Population Healthy Nuclei (%),[12],38%
same,Population Hoechst High Intensity Objects (%),[12],6%
same,Population Membrane Permeable-Phenotype (%),[12],6%
same,Population Mitochondria Different-Phenotype (%),[12],6%
same,Population Mitotic Cells (%),[12],60%
same,Population Normal (%),[12],93%
same,Population Pyknosed Nuclei (%),[12],12%
same,Population Tubulin-Different-Phenotype (%),[12],57%
same,Total Cell Count,[12],125
